Data: ChEMBL document CHEMBL3525913, “Metabolism-dependent inhibition of CYP3A4 by lapatinib: evidence for formation of a metabolic intermediate complex with a nitroso/oxime metabolite formed via a nitrone intermediate” (Drug Metab Dispos, 2013)

What was measured:
Liver microsome = experiment: Drug level in human liver microsomes treated with lapatinib at 50 uM by LC/MS/MS analysis; assay type: ADME
In short: (§1)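 Lapatinib 50 μM (added in DMSO) incubated 30 min at 37°C in 100 mM potassium phosphate pH 7.4 with HLM 1 mg/mL or recombinant CYP3A4+b5 / CYP3A5+b5 100 pmol/mL. Reaction started with NADPH 1 mM. Protein re-isolated by ultracentrifugation (100,000 x g, 4°C, 60 min), washed (KCl/EDTA), resuspended in phosphate buffer, ±2 mM ferricyanide 10 min 37°C, quenched with acetonitrile, then high-resolution LC/MS profiling.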

Cytochrome P450 3A4 = Cytochrome P450 3A4 (Homo sapiens, UniProt P08684); experiment: Activity of recombinant CYP3A4 (unknown origin) assessed as compound formation treated with lapatinib at 50 uM by LC/MS/MS analysis; assay type: ADME; conditions: recombinant enzyme; in short: as §1
[1] = Retention time of the compound by LC/MS/MS analysis relative to lapatinib; assay type: physicochemical
In short: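 Phenyl UPLC column (1.7 μm, 2.1 x 100 mm), 0.1% formic acid in water/acetonitrile, 0.4 mL/min. Gradient: 10% organic for 1 min, to 90% over 13 min, held 0.5 min. Detection by accurate-mass MS. Retention times expressed relative to lapatinib.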

Cytochrome P450 3A5 = Cytochrome P450 3A5 (Homo sapiens, UniProt P20815); experiment: Activity of recombinant CYP3A5 (unknown origin) assessed as compound formation treated with lapatinib at 50 uM by LC/MS/MS analysis; assay type: ADME; conditions: recombinant enzyme; in short: as §1
Cytochrome P450 3A5, sequence (P20815 whole entry): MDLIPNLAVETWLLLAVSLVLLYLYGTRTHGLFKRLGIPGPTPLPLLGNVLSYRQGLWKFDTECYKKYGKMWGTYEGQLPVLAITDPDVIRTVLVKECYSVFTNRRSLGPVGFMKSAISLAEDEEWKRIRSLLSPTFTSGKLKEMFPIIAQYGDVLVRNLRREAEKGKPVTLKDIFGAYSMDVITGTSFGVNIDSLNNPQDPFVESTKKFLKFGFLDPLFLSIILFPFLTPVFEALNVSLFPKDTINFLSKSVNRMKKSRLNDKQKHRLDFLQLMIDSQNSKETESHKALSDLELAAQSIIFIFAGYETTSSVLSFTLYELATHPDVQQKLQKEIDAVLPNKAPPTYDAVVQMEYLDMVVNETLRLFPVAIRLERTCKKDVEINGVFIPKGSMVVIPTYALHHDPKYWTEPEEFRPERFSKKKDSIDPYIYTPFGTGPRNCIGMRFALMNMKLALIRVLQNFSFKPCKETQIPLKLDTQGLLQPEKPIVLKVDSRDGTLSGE

Cytochrome P450 3A4, sequence (P08684 whole entry): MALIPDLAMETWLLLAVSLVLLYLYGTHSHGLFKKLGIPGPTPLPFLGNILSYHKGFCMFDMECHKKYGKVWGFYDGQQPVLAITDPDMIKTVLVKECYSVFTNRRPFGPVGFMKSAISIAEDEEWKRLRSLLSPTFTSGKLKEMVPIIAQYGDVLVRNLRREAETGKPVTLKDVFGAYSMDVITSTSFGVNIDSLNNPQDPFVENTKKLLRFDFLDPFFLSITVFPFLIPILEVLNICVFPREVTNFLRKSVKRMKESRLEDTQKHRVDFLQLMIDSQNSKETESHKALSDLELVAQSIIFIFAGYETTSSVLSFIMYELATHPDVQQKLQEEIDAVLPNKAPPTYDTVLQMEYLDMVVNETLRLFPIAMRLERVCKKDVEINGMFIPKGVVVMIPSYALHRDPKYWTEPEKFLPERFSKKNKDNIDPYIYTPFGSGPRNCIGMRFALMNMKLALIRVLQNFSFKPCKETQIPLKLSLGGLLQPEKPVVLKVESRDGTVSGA

Drug metabolism (Liver microsome) | Drug metabolism (Cytochrome P450 3A4) | Ratio [1] | Drug metabolism (Cytochrome P450 3A5) | Structure (SMILES)
metabolite_detected | metabolite_detected | 0.5 | metabolite_detected | CS(=O)(=O)CCNCc1ccc(-c2ccc3ncnc(Nc4ccc(O)c(Cl)c4)c3c2)o1
metabolite_detected | metabolite_detected | 1.14 | metabolite_detected | CS(=O)(=O)CCN(O)Cc1ccc(-c2ccc3ncnc(Nc4ccc(OCc5cccc(F)c5)c(Cl)c4)c3c2)o1
metabolite_detected | metabolite_detected | 1.18 | metabolite_detected | O/N=C/c1ccc(-c2ccc3ncnc(Nc4ccc(OCc5cccc(F)c5)c(Cl)c4)c3c2)o1
metabolite_detected | metabolite_detected | 0.97 | metabolite_detected | NCc1ccc(-c2ccc3ncnc(Nc4ccc(OCc5cccc(F)c5)c(Cl)c4)c3c2)o1
